≈ marks a conversion by molar mass, not a printed value. Read-outs that look alike come from different tables or passages of the source.
Tests used:
[1] = test system: E. faecalis (ATCC 29212); assay: Broth microdilution MIC; type: cell-based; details: Enterococcus faecalis, ATCC29212
[2] = target: S. pneumoniae PheRS (Streptococcus pneumoniae serotype 2, UniProt Q04LU1); assay: tRNA aminoacylation assay in SPA format, S. pneumoniae PheRS; type: biochemical
[3] = test system: S. pneumoniae (ATCC 49619); assay: Broth microdilution MIC; type: cell-based; details: Streptococcus pneumoniae, ATCC49619
[4] = target: P. aeruginosa PheRS (Pseudomonas aeruginosa, UniProt Q9I0A3); assay: tRNA aminoacylation assay in SPA format, P. aeruginosa PheRS; type: biochemical
Chain of P. aeruginosa PheRS (Q9I0A4 whole entry): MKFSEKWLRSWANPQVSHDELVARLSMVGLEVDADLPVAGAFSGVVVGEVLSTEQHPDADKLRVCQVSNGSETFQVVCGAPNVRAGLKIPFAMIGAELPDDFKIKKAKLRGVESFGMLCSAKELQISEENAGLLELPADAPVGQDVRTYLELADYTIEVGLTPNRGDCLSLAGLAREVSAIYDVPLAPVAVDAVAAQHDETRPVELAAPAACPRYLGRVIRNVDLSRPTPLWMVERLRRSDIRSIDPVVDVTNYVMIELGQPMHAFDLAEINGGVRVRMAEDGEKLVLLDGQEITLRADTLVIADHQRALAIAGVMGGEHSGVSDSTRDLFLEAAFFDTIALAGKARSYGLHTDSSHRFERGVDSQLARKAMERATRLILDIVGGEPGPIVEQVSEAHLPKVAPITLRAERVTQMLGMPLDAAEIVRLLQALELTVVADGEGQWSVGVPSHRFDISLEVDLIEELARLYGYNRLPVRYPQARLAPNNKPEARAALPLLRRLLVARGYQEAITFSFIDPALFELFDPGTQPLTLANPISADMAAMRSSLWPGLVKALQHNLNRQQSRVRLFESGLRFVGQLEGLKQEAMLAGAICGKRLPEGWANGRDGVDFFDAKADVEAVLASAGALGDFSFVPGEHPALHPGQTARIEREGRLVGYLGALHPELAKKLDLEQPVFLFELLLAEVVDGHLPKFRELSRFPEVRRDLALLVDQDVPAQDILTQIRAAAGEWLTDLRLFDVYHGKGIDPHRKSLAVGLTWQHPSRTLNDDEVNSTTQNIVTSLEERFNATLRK
Chain of P. aeruginosa PheRS (Q9I0A3 whole entry): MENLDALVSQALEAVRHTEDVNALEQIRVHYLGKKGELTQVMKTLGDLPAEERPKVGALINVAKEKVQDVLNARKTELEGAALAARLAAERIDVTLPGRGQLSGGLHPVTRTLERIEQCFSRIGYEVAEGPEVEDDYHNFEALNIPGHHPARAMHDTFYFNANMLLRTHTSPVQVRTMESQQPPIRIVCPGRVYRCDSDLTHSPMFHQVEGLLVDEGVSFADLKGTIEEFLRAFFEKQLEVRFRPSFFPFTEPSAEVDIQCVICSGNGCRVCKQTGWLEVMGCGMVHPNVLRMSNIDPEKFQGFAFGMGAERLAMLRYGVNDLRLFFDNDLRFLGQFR

[5] = test system: S. aureus (ATCC 29213); assay: Broth microdilution MIC; type: cell-based; details: Staphylococcus aureus, ATCC29213
[6] = test system: H. influenzae (ATCC 49766); assay: Broth microdilution MIC; type: cell-based; details: Haemophilus influenzae, ATCC49766
[7] = test system: P. aeruginosa (ATCC 47085); assay: Broth microdilution MIC; type: cell-based; details: Pseudomonas aeruginosa, ATCC47085
[8] = test system: E. coli (ATCC 25922); assay: Broth microdilution MIC; type: cell-based; details: Escherichia coli, ATCC25922
[9] = test system: P. aeruginosa (hypersensitive); assay: Broth microdilution MIC; type: cell-based; details: Pseudomonas aeruginosa, ATCC35151
[10] = test system: cytoplasmic protein synthesis in wheat germ extracts; assay: Wheat germ extract poly-Phe cytoplasmic protein synthesis assay; type: biochemical; details: poly-U mRNA, compound to 132 μM
In short: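 Cytoplasmic poly-Phe synthesis in wheat germ extract programmed with poly-U mRNA, yeast tRNAPhe and [3H]phenylalanine. Levels of mRNA, tRNA, label and Mg++ were optimized for poly-Phe synthesis. Cycloheximide served as reference protein-synthesis inhibitor.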

[11] = test system: P. aeruginosa PAO200 (efflux mutant); assay: Broth microdilution MIC; type: cell-based; details: Pseudomonas aeruginosa
[12] = test system: M. catarrhalis (ATCC 25238); assay: Broth microdilution MIC; type: cell-based; details: Moraxella catarrhalis, ATCC25238
[13] = target: T1, human mitochondrial PheRS (hmPheRS) (Homo sapiens, UniProt O95363); assay: Human mitochondrial PheRS aminoacylation assay; type: biochemical; details: 132 μM compound; 0.2 μM hmPheRS; average of three assays
T1 sequence (O95363 1-451): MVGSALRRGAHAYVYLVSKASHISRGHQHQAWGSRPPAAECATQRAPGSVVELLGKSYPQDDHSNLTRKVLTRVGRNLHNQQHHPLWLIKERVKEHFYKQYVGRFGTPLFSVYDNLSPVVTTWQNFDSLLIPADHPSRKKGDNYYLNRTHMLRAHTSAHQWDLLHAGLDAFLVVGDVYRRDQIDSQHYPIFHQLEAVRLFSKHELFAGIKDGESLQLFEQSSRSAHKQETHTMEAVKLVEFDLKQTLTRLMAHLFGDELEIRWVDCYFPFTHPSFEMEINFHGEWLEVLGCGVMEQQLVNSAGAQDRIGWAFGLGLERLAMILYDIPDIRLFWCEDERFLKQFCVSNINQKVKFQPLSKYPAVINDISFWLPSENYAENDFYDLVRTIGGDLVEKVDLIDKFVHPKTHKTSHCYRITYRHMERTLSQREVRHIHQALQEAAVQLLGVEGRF

[14] = test system: E. coli tolC; assay: Broth microdilution MIC; type: cell-based; details: Escherichia coli
[15] = test system: cytoplasmic protein synthesis in wheat germ extracts; details: wheat germ extract; at 30 μM; cited from earlier work
[16] = IC50s at five Phe concentrations 25 to 300 μM, ATP fixed at 2.5 mM
[17] = IC50s at six ATP concentrations 25 to 1000 μM, Phe fixed at 100 μM

Chain of S. pneumoniae PheRS (Q04LU1 whole entry): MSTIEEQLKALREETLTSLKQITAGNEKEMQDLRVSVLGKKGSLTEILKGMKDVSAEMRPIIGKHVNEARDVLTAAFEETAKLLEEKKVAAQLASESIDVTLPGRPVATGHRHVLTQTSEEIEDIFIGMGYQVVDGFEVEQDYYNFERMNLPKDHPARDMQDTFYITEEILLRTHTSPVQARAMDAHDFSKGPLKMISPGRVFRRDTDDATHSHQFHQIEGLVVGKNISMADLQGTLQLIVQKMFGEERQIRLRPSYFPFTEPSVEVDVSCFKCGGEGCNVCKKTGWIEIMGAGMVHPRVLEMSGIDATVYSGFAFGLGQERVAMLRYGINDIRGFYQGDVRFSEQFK

`Cc1cc2c(C(C)C)c(O)c(O)c(C=O)c2c(O)c1-c1c(C)cc2c(C(C)C)c(O)c(O)c(C=O)c2c1O` [BPP_03B04, gossypol] showed an MIC [1] of 32 µg/mL (≈ 61.7 µM), an IC50 [2] of 4.9 µM and a Ki [2] of 0.98 µM. For the same molecule, the “mode of action relative to Phe” value [2, 16] was “competitive”, the “mode of action relative to ATP” value [2, 17] was “uncompetitive” and the MIC [3] was 32 µg/mL (≈ 61.7 µM). The IC50 [4] was 2.3 µM, the Ki [4] was 0.83 µM and the “mode of action relative to Phe” value [4, 16] was “competitive”. For the same molecule, the “mode of action relative to ATP” value [4, 17] was “uncompetitive”, the MIC [5] was 16 µg/mL (≈ 30.9 µM) and the MIC [6] was 16 µg/mL (≈ 30.9 µM). It also gave an MIC [7] of 16 µg/mL (≈ 30.9 µM), an MIC [8] of 128 µg/mL (≈ 247 µM) and an MIC [9] of 16 µg/mL (≈ 30.9 µM). The “inhibition of protein synthesis” value [10] was “no inhibition”, the MIC [11] was 16 µg/mL (≈ 30.9 µM) and the MIC [12] was 32 µg/mL (≈ 61.7 µM). The “decrease of hmPheRS activity” value [13] was “approximately 80%” and the MIC [14] was 128 µg/mL (≈ 247 µM).
In the case of `C[C@@H]1C[C@@H]([C@H](O)CC2CC(=O)NC(=O)C2)C(=O)[C@@H](C)C1` [cycloheximide], the “inhibition of protein synthesis” value [15] is given as “inhibited”.

From PMC4439361 (Current drug discovery technologies, 2015)
